# Screens deposited in PubChem BioAssay by The Scripps Research Institute Molecular Screening Center.
# PRMT1 FP inh: inhibitors of human PRMT1; Q99873; recombinant PRMT1, activity-based probe fluorescence polarization; inhibition, % at 2.79 µM; 370,000 tested, 1.3% active; AID 652257;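 active = inhibition above about 21% made by adding two undisclosed values, limit read from the data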
# ABHD4 inh: inhibitors of mouse ABHD4. Q8VD66. purified mABHD4, FP-Rh probe fluorescence polarization. inhibition, % at 8.92 µM. 370,000 tested, 0.54% active;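 active = inhibition exceeding the mean over every tested compound plus 3 SD, cut at about 30% in these data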;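 also: 0% = plate median of compound wells and 100% = S159A mutant with DMSO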
# Target sequence (Q8VD66 whole entry, looked up): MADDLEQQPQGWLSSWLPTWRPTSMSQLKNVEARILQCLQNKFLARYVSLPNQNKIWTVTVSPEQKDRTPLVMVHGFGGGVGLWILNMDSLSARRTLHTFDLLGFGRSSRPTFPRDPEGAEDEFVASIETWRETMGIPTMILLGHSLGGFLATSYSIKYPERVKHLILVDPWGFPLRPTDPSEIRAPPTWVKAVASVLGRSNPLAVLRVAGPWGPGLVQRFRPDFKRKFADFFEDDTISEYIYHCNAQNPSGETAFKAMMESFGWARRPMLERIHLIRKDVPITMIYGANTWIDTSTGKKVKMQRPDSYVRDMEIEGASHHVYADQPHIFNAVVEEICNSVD
#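 Assay system: mouse ABHD4 enzyme, wild type / Also added: fluorescent activity-based probe FP-Rh / Doses: single nominal dose of 8.92 µM, 0.89% DMSO final / Timing: 45 min compound pre-incubation plus 60 min probe step, 25 °C / Signal: FP readout, ex 525 nm / em 598 nm / Control set: S159A mutant/DMSO as 100%, compound-well median as 0%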
# TCR-CD3 inh: human TCR-CD3 binding inhibition; 360,000 tested, 0.37% active; inhibition, % at 9.4 µM; TAMRA-labeled TCR probe fluorescence, biochemical; in the data active = inhibition above about 19%;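 also: recombinant mutant TCR 2C K166C tagged with TAMRA read by polarization; 0% = receptor in buffer alone and 100% = receptor with positive control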
# SIAE primary: inhibitors of human sialic acid acetylesterase SIAE; 370,000 tested, 0.69% active; SIAE FP-Rh probe binding, fluorescence polarization; inhibition, % at 9.66 µM; Q9HAT2;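 active = inhibition above a cutoff: mean of compounds within the control limits plus 3 SD of those, cut at about 17% in these data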;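 also: 0% = plate median of compound wells and 100% = probe without SIAE protein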
# HTRA1 inhibitor: HTRA1 (human) protease inhibition. Q92743. recombinant HTRA1, FP-rhodamine activity-based probe, fluorescence polarization. inhibition, % at 5.96 µM. 340,000 tested, 0.5% active. AID 504803; in the data active = inhibition above about 36%;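 also: 0% = enzyme with DMSO and 100% = wells lacking enzyme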
# * = called active by the depositor; x = no result given; ! = not confirmed by another sample. In the library only some 2.5% were active in any assay of this set; here they are far more common.
SMILES,PRMT1 FP inh,ABHD4 inh,TCR-CD3 inh,SIAE primary,HTRA1 inhibitor
Cc1cccc(N2CCN(C(=O)CCC(=O)N3CC(C)Oc4ccccc43)CC2)c1C (stereo unspecified),-3,-1,20*,-5,-2
COc1ccccc1NC(=S)OCCN1CCCC12CCC(c1ccccc1)CC2 (stereo unspecified),22*,-8,x,0,x
O=C(O)c1ccc(-c2ccc(/C=N/Nc3ccc([N+](=O)[O-])cc3)o2)cc1,-6,32*,-4,-13,-3
O=C(CCCc1nc2ccccc2s1)N1CCN(c2ccccc2)CC1,23*,1,8,4,-1
O=C(CSc1nnc(-c2cccnc2)n1-c1ccccc1)Nc1ccc(OCc2ccccc2)cc1,-2,-4,x,-5,x
CCOC(=O)C1Nc2ccc(C)cc2C2C=CCC12 (stereo unspecified),23*,22,0,9,34
CC(=O)N1CCN(c2ccc(N3CCN(Cc4ccccc4)[C@@H](C)C3)c(C)c2)[C@H](C)C1,5,7,1,10,x
CCN(CC)CCn1c(SCC(=O)NCCC2=CCCCC2)nc2c(sc3ccccc32)c1=O,22*,4,1,-4,-10
COc1cc(CCC(C)=O)ccc1OC(=O)c1c(-c2c(F)cccc2Cl)noc1C,-2,-19,-1,5,x
Cc1cc2c(SCC(=O)Nc3cccc(O)c3)ncnc2s1,34*,-8,10,-26,-24
S=C(NNc1ccnc2cc(Cl)ccc12)Nc1ccc(Cl)cc1Cl,0,20,1,19*,7
N#Cc1c(NC(NC(=O)c2ccco2)C(=O)c2ccccc2)sc2c1CCCC2 (stereo unspecified),23*,3,5,-3,-3
CCCCCCC/C=C(\C)[C@@H](O)[C@@H](C)C(=O)N1CCC[C@@H]1C(=O)O,-4,-2,x,-1,x
CN1CC=C2C(C#N)=C(N)C(C#N)(C#N)[C@H](c3ccoc3)[C@H]2C1,x,x,x,x,24
N#Cc1ccc(OCCCN2CCC(C(O)(C3=CCCC3)c3ccccc3)CC2)cc1 (stereo unspecified),-8,7,0,3,x
O=c1[nH]c(Sc2ccc([N+](=O)[O-])cc2[N+](=O)[O-])nc2ccccc12,23*,7,1,1,-6
CC(C)(C)n1nnnc1CN(Cc1ccco1)Cc1cc2cc3c(cc2[nH]c1=O)OCO3,24*,8,0,1,-6
CCOC(=O)[C@]12CCCC=C1N(CCCOC)C(=O)[C@@H]2CC(=O)N1CCC(c2ccccc2)CC1,3,3,x,1,x
CCOC(=O)C1=C(C)N=c2s/c(=C\c3ccc(OCC(=O)O)cc3)c(=O)n2C1c1ccc(OC(C)C)cc1 (stereo unspecified),30*,-73,7,-67,-38
CC(C)N(CCn1c(SCC(=O)N2CC(=O)Nc3ccccc32)nc2ccccc2c1=O)C(C)C,0,6,2,-7,-12
COC(=O)[C@H]1C[C@@]2(N3CCCC3)c3ccccc3N[C@H]2N1S(C)(=O)=O,1,3,x,5,x
Cc1ccc(N=C2NC(=O)/C(=C\c3ccco3)S2)cc1,6,14,5,6,10
c1ccc(CNc2c3ccccc3nc3ccccc23)cc1,1,-7,-3,-3,1
COc1ccc(-c2nnn3c2Cn2c4ccccc4c(=O)n2[C@@H](C(C)C)C3)cc1,-5,-6,x,4,x
COc1ccc(Cc2c(O)nc(SCC(=O)c3ccc(OC)cc3)[nH]c2=O)cc1,22*,5,-6,-5,-1
SMILES,PRMT1 FP inh,ABHD4 inh,TCR-CD3 inh,SIAE primary,HTRA1 inhibitor
CCC(=O)N(C)C[C@@H]1[C@H](c2ccc(C3=CCCCC3)cc2)[C@H](CO)N1C(=O)CC,0,-2,x,-3,x
CCC(=O)Nc1nc2ccc(S(C)(=O)=O)cc2s1,-1,0,-4,9,1
C/C(=N\Nc1ccc(S(=O)(=O)Nc2ccc(Cl)cc2)cc1[N+](=O)[O-])c1ccc(N2CCOCC2)cc1,1,4,4,24*,9
COC(=O)c1ccc2nc(C3CCCCC3)c(Cc3ccccc3C(F)(F)F)n2c1,-2,-10,-4,5,x
CCOc1ccccc1CNC(=O)c1ccc2c(c1)N(CC)CCS2,23*,6,1,15,-8
CC1(C)Cc2c(c(-c3ccco3)nc3sc4c(NCC5CCCO5)ncnc4c23)CO1 (stereo unspecified),23*,-1,1,0,-13
c1ccc(CCn2nnnc2CN2CCCc3ccccc32)cc1,25*,-12,-5,1,-4
O=C(NC1CCCC1)c1ccc2nc(-c3ccco3)c(-c3ccco3)nc2c1,x,x,x,x,58*
S=c1nc(-c2csc3c2CCCC3)[nH][nH]1,22*,-3,3,-5,8
CCC(=O)N1CCc2cc(Br)c(S(=O)(=O)N3CCCC(C(=O)NC(C)(C)C)C3)cc21 (stereo unspecified),1,4,x,-4,x
CN(C)[C@H]1CCN(c2ccc3c(c2)O[C@H]2CCN(C2)S3(=O)=O)C1,1,-3,x,1,x
Nc1nonc1N/N=C\c1ccccc1,2,6,-8,-3,-1
COc1cccc(C2NC(CCSC)(C(=O)O)C3C(=O)N(C(C)C)C(=O)C23)c1O (stereo unspecified),-2,-2,-1,21*,-5
Oc1cc(-n2cccn2)c(O)cc1-n1cccn1,57*,19,9,4,1
COc1cc(/C=C2\CCC/C(=C\c3ccc(O)c(OC)c3)C2=O)ccc1O,22*,12,0,-1,21
CCC[C@H]1[C@@H](O)CC[C@@]23CCCN2C(=O)CCC[C@@H]13,4,-5,x,-4,x
CCn1c(CSc2ncn[nH]2)nc2cc(C(=O)O)ccc21,-3,2,8,7,10
Cc1nn(Cc2ccc(C(=O)NC(C)(C)C)o2)c(C)c1Br,24*,-2,0,8,-3
C=CC(C)(C)c1c(O)c(CC=C(C)C)c(O)c2c(=O)c3ccc(O)c(O)c3oc12,x,x,x,x,37*
C/C(=N\NC(=O)c1cccc(N/N=C(\C)c2cc(O)ccc2O)c1)c1cc(O)ccc1O,6,24,30*,11,28
NC(=O)C1CCN(C2=C(Cl)C(=O)c3ccccc3C2=O)CC1,25*,7,4,-4,10
COc1ccc(-c2coc3cc(OC(C)=O)ccc3c2=S)cc1,22*,-1,3,8,2
COc1ccc(/C(O)=C2\C(=O)C(=O)N(Cc3ccco3)C2c2cc(OC)ccc2OC)cc1 (stereo unspecified),1,4,2,3,-8
CCOc1cc(C2NC(=S)NC(C)=C2C(=O)Nc2ccccc2)ccc1O (stereo unspecified),22*,-8,-5,0,4
O=C(Cn1nnc(-c2ccccc2F)n1)Nc1ccc(F)cc1F,-3,6,x,5,x
SMILES,PRMT1 FP inh,ABHD4 inh,TCR-CD3 inh,SIAE primary,HTRA1 inhibitor
COC(=O)[C@]12C[C@H](CC(=O)NCc3ccc(C)o3)C(=O)N(Cc3ccccc3)C1=C[C@H](C1CCCC1)O[C@@H]2C,22*,-12,6,-10,x
CC(=O)OCCN(C)c1cc(SC(C)C)c2nonc2c1[N+](=O)[O-],6,1,4,-2,0
CCCc1cc(=O)n(-c2nc3ccccc3s2)[nH]1,-2,1,1,12,4
COc1ccc(S(=O)(=O)Nc2c(NC3CCCCC3)c3ccccc3oc2=O)cc1Cl,-1,-5,1,10,-26
Cc1ccc(O)c(NC(=S)NC(=O)/C=C/c2ccco2)c1,7,11,14,8,-6
O=C(NCc1ccccc1)c1nc(S(=O)(=O)Cc2ccccc2)ncc1Cl,23*,-2,-3,-9,3
COCCNC(=O)[C@]1(C#N)CC(=O)N(C)[C@@H]1c1ccccc1,-1,0,x,1,x
